In ChEMBL document CHEMBL1147453, “3,4-Dihydroquinazoline derivatives as novel selective T-type Ca2+ channel blockers” (Bioorg Med Chem Lett, 2004) one finds inhibition and IC50 data, which are given here for 27 compounds.

SMILES strings stand for the structures.

Sequence of Voltage-dependent N-type calcium channel subunit alpha-1B (Homo sapiens) (Q00975 whole entry, looked up): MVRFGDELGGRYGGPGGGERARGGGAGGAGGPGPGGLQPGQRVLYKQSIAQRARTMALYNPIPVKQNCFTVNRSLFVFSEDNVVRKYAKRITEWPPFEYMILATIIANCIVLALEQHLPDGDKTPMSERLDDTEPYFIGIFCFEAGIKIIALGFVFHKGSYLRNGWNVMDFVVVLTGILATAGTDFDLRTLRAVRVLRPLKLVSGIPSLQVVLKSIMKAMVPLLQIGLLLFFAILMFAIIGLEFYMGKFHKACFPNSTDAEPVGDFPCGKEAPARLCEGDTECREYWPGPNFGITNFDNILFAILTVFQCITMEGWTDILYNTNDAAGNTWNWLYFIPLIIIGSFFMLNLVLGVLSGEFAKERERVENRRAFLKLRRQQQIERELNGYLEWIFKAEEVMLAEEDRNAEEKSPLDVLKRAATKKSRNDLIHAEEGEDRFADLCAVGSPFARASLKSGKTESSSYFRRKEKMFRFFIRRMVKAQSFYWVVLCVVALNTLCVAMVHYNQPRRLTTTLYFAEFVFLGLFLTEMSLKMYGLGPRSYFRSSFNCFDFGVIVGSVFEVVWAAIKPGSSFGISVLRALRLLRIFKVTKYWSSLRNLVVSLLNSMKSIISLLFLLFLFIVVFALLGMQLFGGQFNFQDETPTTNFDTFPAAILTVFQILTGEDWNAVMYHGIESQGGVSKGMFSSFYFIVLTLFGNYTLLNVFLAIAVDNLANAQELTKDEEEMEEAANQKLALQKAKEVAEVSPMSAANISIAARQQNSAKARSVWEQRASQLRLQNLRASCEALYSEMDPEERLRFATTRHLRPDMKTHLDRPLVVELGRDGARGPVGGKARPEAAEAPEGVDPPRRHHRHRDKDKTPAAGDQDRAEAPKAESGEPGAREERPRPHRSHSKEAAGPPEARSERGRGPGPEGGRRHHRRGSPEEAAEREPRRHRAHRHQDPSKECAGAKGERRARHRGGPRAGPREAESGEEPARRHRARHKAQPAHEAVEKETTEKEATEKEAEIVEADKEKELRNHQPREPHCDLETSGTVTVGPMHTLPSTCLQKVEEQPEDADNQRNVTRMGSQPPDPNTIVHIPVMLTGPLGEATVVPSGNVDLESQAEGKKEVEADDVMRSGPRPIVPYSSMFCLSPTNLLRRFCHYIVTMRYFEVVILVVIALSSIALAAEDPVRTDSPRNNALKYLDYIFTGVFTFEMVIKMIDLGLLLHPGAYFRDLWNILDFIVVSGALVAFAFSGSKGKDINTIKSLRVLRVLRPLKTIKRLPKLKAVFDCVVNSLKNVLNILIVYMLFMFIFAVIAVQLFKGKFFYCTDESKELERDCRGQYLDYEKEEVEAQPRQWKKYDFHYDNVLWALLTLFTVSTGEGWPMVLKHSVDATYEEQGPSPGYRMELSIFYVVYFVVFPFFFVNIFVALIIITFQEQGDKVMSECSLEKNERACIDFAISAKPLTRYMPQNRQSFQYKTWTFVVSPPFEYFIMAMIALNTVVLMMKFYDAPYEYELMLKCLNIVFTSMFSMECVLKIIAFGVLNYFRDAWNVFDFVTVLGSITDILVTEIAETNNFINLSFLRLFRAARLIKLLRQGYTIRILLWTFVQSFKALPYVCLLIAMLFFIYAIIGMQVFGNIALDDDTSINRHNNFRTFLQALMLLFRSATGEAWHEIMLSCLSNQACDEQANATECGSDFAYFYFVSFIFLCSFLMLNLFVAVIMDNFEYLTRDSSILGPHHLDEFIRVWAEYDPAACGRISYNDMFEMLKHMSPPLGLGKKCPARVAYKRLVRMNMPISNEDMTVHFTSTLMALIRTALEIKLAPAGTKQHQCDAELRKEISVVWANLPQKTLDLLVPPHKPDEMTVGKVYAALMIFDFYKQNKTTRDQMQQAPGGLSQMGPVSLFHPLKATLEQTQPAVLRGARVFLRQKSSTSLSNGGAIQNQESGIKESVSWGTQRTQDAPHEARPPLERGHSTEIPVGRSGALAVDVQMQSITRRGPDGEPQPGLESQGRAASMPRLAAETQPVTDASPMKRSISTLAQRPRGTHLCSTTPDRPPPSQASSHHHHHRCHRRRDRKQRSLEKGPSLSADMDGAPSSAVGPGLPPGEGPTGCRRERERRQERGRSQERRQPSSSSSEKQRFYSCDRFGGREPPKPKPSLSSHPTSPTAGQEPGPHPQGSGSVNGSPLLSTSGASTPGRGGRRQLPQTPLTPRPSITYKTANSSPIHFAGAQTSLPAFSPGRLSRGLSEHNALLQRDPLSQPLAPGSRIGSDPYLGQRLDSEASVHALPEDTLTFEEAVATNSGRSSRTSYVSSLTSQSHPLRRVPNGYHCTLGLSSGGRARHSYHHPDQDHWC

The first test has as its target Voltage-dependent N-type calcium channel subunit alpha-1B (Homo sapiens) (UniProt Q00975). Description: Inhibition of HVA N-type [Ca2+] channels of major pelvic ganglion (MPG) neurons at 10 uM. It is filed as functional.
Conditions: not given
In short, it runs like this: (§1)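 Major pelvic ganglion (MPG) neurons, compound at 10 µM. Percent inhibition measured for both LVA (T-type) and HVA (N-type) Ca2+ currents, as part of an ion-channel selectivity screen that also covered Na+ channels.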
A word on the inhibition: it is the percentage by which the read-out fell short of the control. Consider `O=C(CC1c2ccccc2N=C(N2CCCCC2)N1c1ccccc1)NCc1ccc(NS(=O)(=O)c2ccc(F)cc2)cc1` (stereo unspecified), for which the inhibition is 50.8%.
For `O=C(CC1c2ccccc2N=C(N2CCCCC2)N1c1ccccc1)NCc1ccccc1` (stereo unspecified), the inhibition came out at 12%.
`O=C(CC1c2ccccc2N=C(N2CCCCC2)N1c1ccccc1)NCc1ccc([N+](=O)[O-])cc1` (stereo unspecified): the inhibition is 32.2%.
Regarding `Nc1ccc(CNC(=O)CC2c3ccccc3N=C(N3CCCCC3)N2c2ccccc2)cc1` (stereo unspecified), the inhibition turned out to be 18.4%.
Consider `Cc1ccc(S(=O)(=O)Nc2ccc(CNC(=O)CC3c4ccccc4N=C(N4CCCCC4)N3c3ccccc3)cc2)cc1` (stereo unspecified), for which the inhibition was determined as 38.7%.

Test system in another test: not listed separately
Description: Inhibition of LVA T-type [Ca2+] channels of major pelvic ganglion (MPG) neurons at 10 uM. The test is classed as functional.
Conditions: not given
In outline: as §1
With `O=C(CC1c2ccccc2N=C(N2CCCCC2)N1c1ccccc1)NCc1ccc(NS(=O)(=O)c2ccc(F)cc2)cc1` (stereo unspecified), the inhibition at 10 µM amounted to 49.6%.
As for `O=C(CC1c2ccccc2N=C(N2CCCCC2)N1c1ccccc1)NCc1ccccc1` (stereo unspecified), 10 µM produced 76% inhibition.
On the same count and under the same terms, for `O=C(CC1c2ccccc2N=C(N2CCCCC2)N1c1ccccc1)NCc1ccc([N+](=O)[O-])cc1` (stereo unspecified) the value was 37.7%.
`Nc1ccc(CNC(=O)CC2c3ccccc3N=C(N3CCCCC3)N2c2ccccc2)cc1` (stereo unspecified) registered an inhibition at 10 µM of 4.7%.
`Cc1ccc(S(=O)(=O)Nc2ccc(CNC(=O)CC3c4ccccc4N=C(N4CCCCC4)N3c3ccccc3)cc2)cc1` (stereo unspecified) yielded an inhibition at 10 µM of 29%.

In the next test the target is T1, Voltage-dependent T-type calcium channel subunit alpha-1G (Homo sapiens, UniProt O43497). The test can be described thus: Concentration of the compounds required for inhibition of HEK293 cells (alpha1G T-type). It is filed as functional, cell-based.
T1 sequence (O43497 whole entry): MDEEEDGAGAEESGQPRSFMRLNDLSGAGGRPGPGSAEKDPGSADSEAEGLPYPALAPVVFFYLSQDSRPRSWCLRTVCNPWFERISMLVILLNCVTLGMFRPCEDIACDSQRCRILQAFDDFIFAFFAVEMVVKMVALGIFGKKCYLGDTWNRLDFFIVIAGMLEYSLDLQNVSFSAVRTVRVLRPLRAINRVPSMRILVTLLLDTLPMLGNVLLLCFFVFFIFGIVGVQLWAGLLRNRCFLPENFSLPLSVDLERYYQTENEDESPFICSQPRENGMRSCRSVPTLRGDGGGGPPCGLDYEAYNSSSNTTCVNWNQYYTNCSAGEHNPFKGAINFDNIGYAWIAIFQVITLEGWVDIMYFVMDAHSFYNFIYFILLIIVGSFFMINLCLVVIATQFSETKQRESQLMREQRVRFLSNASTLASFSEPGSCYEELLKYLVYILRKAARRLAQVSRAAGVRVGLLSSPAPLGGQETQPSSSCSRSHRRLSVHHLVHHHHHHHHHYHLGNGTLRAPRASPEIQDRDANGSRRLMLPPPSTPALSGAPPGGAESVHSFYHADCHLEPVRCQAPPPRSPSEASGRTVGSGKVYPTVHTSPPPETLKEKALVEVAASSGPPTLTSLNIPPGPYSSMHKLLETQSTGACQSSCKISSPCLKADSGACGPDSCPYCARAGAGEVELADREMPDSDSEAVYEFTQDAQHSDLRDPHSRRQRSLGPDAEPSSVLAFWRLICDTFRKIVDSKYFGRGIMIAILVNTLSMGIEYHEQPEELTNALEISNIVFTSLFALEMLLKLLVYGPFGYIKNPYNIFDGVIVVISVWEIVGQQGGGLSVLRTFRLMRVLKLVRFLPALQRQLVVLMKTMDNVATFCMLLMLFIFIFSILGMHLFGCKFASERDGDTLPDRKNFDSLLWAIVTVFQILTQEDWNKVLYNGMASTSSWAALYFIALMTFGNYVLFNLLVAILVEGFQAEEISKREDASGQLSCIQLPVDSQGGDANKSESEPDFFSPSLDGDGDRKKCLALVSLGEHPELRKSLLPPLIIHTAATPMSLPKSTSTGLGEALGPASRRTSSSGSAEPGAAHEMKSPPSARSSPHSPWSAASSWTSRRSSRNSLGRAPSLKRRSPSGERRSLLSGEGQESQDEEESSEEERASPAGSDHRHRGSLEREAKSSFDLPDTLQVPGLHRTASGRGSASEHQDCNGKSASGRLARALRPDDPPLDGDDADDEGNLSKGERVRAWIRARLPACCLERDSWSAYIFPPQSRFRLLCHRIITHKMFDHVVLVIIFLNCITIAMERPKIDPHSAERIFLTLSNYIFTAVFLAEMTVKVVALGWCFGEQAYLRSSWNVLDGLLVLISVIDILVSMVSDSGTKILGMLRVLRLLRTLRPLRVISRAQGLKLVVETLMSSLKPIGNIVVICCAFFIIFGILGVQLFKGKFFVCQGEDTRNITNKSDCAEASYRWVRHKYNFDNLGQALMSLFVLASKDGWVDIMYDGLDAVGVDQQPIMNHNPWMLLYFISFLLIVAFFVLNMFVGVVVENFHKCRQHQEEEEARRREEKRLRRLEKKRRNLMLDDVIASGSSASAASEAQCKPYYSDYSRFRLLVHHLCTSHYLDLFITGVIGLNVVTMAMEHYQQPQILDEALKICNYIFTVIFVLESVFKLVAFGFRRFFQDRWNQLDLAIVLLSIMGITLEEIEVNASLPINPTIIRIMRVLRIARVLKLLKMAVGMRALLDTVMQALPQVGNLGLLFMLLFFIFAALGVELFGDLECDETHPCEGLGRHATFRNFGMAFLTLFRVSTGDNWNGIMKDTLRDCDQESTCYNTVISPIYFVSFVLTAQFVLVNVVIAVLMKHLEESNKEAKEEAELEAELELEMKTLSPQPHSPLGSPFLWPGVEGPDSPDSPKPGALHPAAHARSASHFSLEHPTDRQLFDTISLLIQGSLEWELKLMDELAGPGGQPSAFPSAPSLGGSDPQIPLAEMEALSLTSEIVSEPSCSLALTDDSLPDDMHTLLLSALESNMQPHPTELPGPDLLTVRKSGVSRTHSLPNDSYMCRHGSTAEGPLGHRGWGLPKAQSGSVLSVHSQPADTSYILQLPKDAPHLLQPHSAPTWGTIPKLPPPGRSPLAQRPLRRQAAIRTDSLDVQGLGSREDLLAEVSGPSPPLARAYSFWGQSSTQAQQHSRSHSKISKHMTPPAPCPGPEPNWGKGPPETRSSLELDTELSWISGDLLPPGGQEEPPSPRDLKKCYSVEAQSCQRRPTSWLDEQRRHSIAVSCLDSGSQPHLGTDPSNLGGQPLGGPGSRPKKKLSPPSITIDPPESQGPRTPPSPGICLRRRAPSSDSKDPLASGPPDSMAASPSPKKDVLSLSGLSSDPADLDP
Conditions: not given
One may read the IC50 as the concentration that inhibits the measured activity by half. For `O=C(CC1c2ccccc2N=C(N2CCCCC2)N1c1ccccc1)NCc1ccc(NS(=O)(=O)c2ccc(F)cc2)cc1` (stereo unspecified), the IC50 is 0.2 µM.
Same read-out and setting: for `COC(=O)CC1c2ccccc2N=C(c2ccccc2)N1c1ccccc1` (stereo unspecified) the value was 10.7 µM; for `O=C(CC1c2ccccc2N=C(N2CCCCC2)N1c1ccccc1)NCc1ccccc1` (stereo unspecified), 0.9 µM; for `CN1CCN(C2=Nc3ccccc3C(CC(=O)NCc3ccccc3)N2c2ccccc2)CC1` (stereo unspecified), 35.8 µM.
Regarding `O=C(CC1c2ccccc2N=C(N2CCCCC2)N1c1ccccc1)NCc1ccc([N+](=O)[O-])cc1` (stereo unspecified), the IC50 was 2.5 µM.
`Nc1ccc(CNC(=O)CC2c3ccccc3N=C(N3CCCCC3)N2c2ccccc2)cc1` (stereo unspecified): the IC50 turned out to be 14.4 µM.
In the case of `COC(=O)CC1c2ccccc2N=C(N2CCCCC2)N1c1ccccc1` (stereo unspecified), the IC50 stood at 27.7 µM.
For the compound `O=C(CC1c2ccccc2N=C(N2CCOCC2)N1c1ccccc1)NCc1ccccc1` (stereo unspecified), the IC50 worked out at 21.6 µM.
The same measure, in the same setting: to `Cc1ccc(S(=O)(=O)Nc2ccc(CNC(=O)CC3c4ccccc4N=C(N4CCCCC4)N3c3ccccc3)cc2)cc1` (stereo unspecified) belongs 0.25 µM.

The next test has as its target T1, Voltage-dependent T-type calcium channel subunit alpha-1G. Description: In vitro inhibition of alpha-1G T-type [Ca2+] channels expressed in HEK293 cells. It is filed as functional, cell-based.
Conditions: not given
In short, it runs like this: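 α1G T-type Ca2+ currents recorded in HEK293 cells by whole-cell patch clamp. IC50 is the molar concentration giving 50% inhibition of α1G current, obtained by fitting raw data to dose–response curves.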
In the case of `COC(=O)CC1c2ccccc2N=C(c2ccccc2)N1c1ccccc1` (stereo unspecified), the inhibition turned out to be 50%.

For another test, the target named is Voltage-dependent T-type calcium channel subunit alpha-1H (Homo sapiens) (UniProt O95180). The test can be described thus: In vitro inhibitory effect on alpha-1H T-type [Ca2+] channels expressed in Xenopus oocytes at 100 uM. It is filed as functional, cell-based. The note with it: Oocyte. In outline: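 Preliminary screen at 100 µM on α1H T-type Ca2+ channels expressed in Xenopus oocytes, recorded by two-electrode voltage clamp. Output is percent inhibition of current.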
In the case of `O=C(O)CC1c2ccccc2N=C(N2CCOCC2)N1c1ccccc1` (stereo unspecified), the inhibition stood at 9%.
Regarding `O=C(CC1c2ccccc2N=C(N2CCCCC2)N1c1ccccc1)NCc1ccc(NS(=O)(=O)c2ccc(F)cc2)cc1` (stereo unspecified), the inhibition worked out at 80.5%.
Regarding `COC(=O)CC1c2ccccc2N=C(c2ccccc2)N1c1ccccc1` (stereo unspecified), the inhibition was 51.5%.
`O=C(CC1c2ccccc2N=C(N2CCCCC2)N1c1ccccc1)OCc1ccccc1` (stereo unspecified): the inhibition was 15.6%.
Same read-out and setting: to `COC(=O)CC1c2ccccc2N=C(N2CCN(C)CC2)N1C(C)C` (stereo unspecified) belongs 0%.
Same read-out and setting: to `CN1CCN(C2=Nc3ccccc3C(CC(=O)O)N2c2ccccc2)CC1` (stereo unspecified) belongs 15%; to `COC(=O)CC1c2ccccc2N=C(N2CCN(C)CC2)N1C1CCCCC1` (stereo unspecified), 3%; to `COC(=O)CC1c2ccccc2N=C(N2CCOCC2)N1C1CCCCC1` (stereo unspecified), 12.2%.
As to `O=C(CC1c2ccccc2N=C(N2CCCCC2)N1c1ccccc1)NCc1ccccc1` (stereo unspecified), the inhibition was 77%.
In the case of `COCC(=O)O[C@]1(CCN(C)CCCc2nc3ccccc3[nH]2)CCc2cc(F)ccc2[C@@H]1C(C)C`, the inhibition is 86%.
In the case of `O=C(O)CC1c2ccccc2N=C(N2CCCCC2)N1c1ccccc1` (stereo unspecified), the inhibition turned out to be 8%.
On the same count and under the same terms, for `O=C(CC1c2ccccc2N=C(c2ccccc2)N1c1ccccc1)NCc1ccccc1` (stereo unspecified) the value was 14.8%; for `O=C(CC1c2ccccc2N=C(c2ccccc2)N1c1ccccc1)OCc1ccccc1` (stereo unspecified), 14.2%.
Regarding `COC(=O)CC1c2ccccc2N=C(N2CCCCC2)N1C1CCCCC1` (stereo unspecified), the inhibition was 27%.
Same read-out and setting: to `CN1CCN(C2=Nc3ccccc3C(CC(=O)OCc3ccccc3)N2c2ccccc2)CC1` (stereo unspecified) belongs 32.7%; to `CN1CCN(C2=Nc3ccccc3C(CC(=O)NCc3ccccc3)N2c2ccccc2)CC1` (stereo unspecified), 70.3%.
As to `O=C(O)CC1c2ccccc2N=C(c2ccccc2)N1c1ccccc1` (stereo unspecified), the inhibition was determined as 7.2%.
Still for that read-out and setting: to `COC(=O)CC1c2ccccc2N=C(N2CCOCC2)N1C(C)C` (stereo unspecified) belongs 0%; to `O=C(CC1c2ccccc2N=C(N2CCCCC2)N1c1ccccc1)NCc1ccc([N+](=O)[O-])cc1` (stereo unspecified), 91.9%; to `Nc1ccc(CNC(=O)CC2c3ccccc3N=C(N3CCCCC3)N2c2ccccc2)cc1` (stereo unspecified), 66.8%.
For `COC(=O)CC1c2ccccc2N=C(N2CCCCC2)N1c1ccccc1` (stereo unspecified), the inhibition was 11.5%.
`COC(=O)CC1c2ccccc2N=C(N2CCOCC2)N1c1ccccc1` (stereo unspecified): the inhibition turned out to be 14%.
Consider `COC(=O)CC1c2ccccc2N=C(N2CCN(C)CC2)N1c1ccccc1` (stereo unspecified), for which the inhibition came to 15%.
Take `O=C(CC1c2ccccc2N=C(N2CCOCC2)N1c1ccccc1)NCc1ccccc1` (stereo unspecified): the inhibition stood at 63.8%.
Consider `COC(=O)CC1c2ccccc2N=C(N2CCCCC2)N1C(C)C` (stereo unspecified), for which the inhibition is 8%.
As for `O=C(CC1c2ccccc2N=C(N2CCOCC2)N1c1ccccc1)OCc1ccccc1` (stereo unspecified), the inhibition worked out at 20.9%.
On the same count and under the same terms, to `Cc1ccc(S(=O)(=O)Nc2ccc(CNC(=O)CC3c4ccccc4N=C(N4CCCCC4)N3c3ccccc3)cc2)cc1` (stereo unspecified) belongs 84.7%.

The target of another test is T1, Voltage-dependent T-type calcium channel subunit alpha-1G. The test can be described thus: In vitro inhibition of alpha-1G T-type [Ca2+] channels expressed in HEK293 cells at 10 uM. The test is classed as functional, cell-based.
Conditions: not given
In outline: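 Whole-cell patch clamp on HEK293 cells expressing α1G T-type Ca2+ channels, test compound at 10 µM. Percent inhibition of T-type current reported as mean ± SEM from repeated runs (n ≥ 3).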
`O=C(CC1c2ccccc2N=C(N2CCCCC2)N1c1ccccc1)NCc1ccc(NS(=O)(=O)c2ccc(F)cc2)cc1` (stereo unspecified): the inhibition was 89%.
In the case of `O=C(CC1c2ccccc2N=C(N2CCCCC2)N1c1ccccc1)NCc1ccccc1` (stereo unspecified), the inhibition was 90.1%.
In the case of `COCC(=O)O[C@]1(CCN(C)CCCc2nc3ccccc3[nH]2)CCc2cc(F)ccc2[C@@H]1C(C)C`, the inhibition is 95.9%.
Still for that read-out and setting: to `CN1CCN(C2=Nc3ccccc3C(CC(=O)NCc3ccccc3)N2c2ccccc2)CC1` (stereo unspecified) belongs 29%; to `O=C(CC1c2ccccc2N=C(N2CCCCC2)N1c1ccccc1)NCc1ccc([N+](=O)[O-])cc1` (stereo unspecified), 92.3%.
For `Nc1ccc(CNC(=O)CC2c3ccccc3N=C(N3CCCCC3)N2c2ccccc2)cc1` (stereo unspecified), the inhibition was found to be 43.5%.
With `COC(=O)CC1c2ccccc2N=C(N2CCCCC2)N1c1ccccc1` (stereo unspecified), the inhibition was determined as 18.3%.
For `O=C(CC1c2ccccc2N=C(N2CCOCC2)N1c1ccccc1)NCc1ccccc1` (stereo unspecified), the inhibition was determined as 40.5%.
On to `Cc1ccc(S(=O)(=O)Nc2ccc(CNC(=O)CC3c4ccccc4N=C(N4CCCCC4)N3c3ccccc3)cc2)cc1` (stereo unspecified), for which the inhibition stood at 89.9%.
